Test [1] is described as follows: Her2 expression decrease, cell viability multiplex – SKBR3 breast tumor cells, AlphaScreen, ATP viability, primary screen (AID 461;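 active = Her2 level under about 52% in both replicate screens, with viability over 70% of control, limit read from the data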;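 as to Her2 level: lower value means less Her2 protein in the cells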;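 as to viability: percent of carrier control wells set as 100% viability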). Conditions: SKBR3 Her2 protein level, 18-24 h, measured here: SKBR3 viability, ATP luminescence, at 10 µM. (In Alpha technology, singlet oxygen from a donor bead excites a nearby acceptor bead.)
Test [2] addresses Receptor tyrosine-protein kinase erbB-2 (Homo sapiens) (UniProt P04626). The description is as above. The conditions noted are these: 18-24 h, at 10 µM, stronger effect = lower value.
Test [3] can be described thus: reduced viability of SK-BR-3 breast cancer cells – cell-based, 24 h, human, pilot screen (AID 572;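 active = viability at or below 10% of carrier control in both of two separate runs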;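 also: compound exposure lasted between 18 and 24 h rather than exactly 24 h; 100% = carrier-treated control wells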). Conditions: SK-BR-3 viability, CellTiter-Glo luminescence, at 10 µM, stronger effect = lower value. (ATP-based viability assays read luminescence as a measure of living cells.)
The nature of test [4]: HUVEC growth inhibition – cell-based, human, primary screen (AID 575).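 Also: 100% = median of untreated cell wells with 0.1% DMSO on each plate.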 Conditions: HUVEC proliferation, CellTiter-Glo luminescence, 72 h; at 10 µM; stronger effect = lower value. The method, boiled down: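 Test system: primary human umbilical vein endothelial cells; medium: endothelial basal medium with 2% FBS plus growth supplements; dosing: 10 µM compound only; times: 72 h treatment at 37 °C; signal: CTG luminescence; read-out: % viability relative to median vehicle-well signal on each plate; control set: vehicle and MePR control wells; plate: 384-well, collagen-coated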

A short description of test [5]: H69AR cell proliferation blockers – human, duplicate replicates, primary screen (AID 580;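 active = viability at or under a set limit in both replicates, limit being median viability minus 3 SD, cut at about 48% in these data, passing the limit was not always enough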;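 also: 100% = mean luminescence of untreated wells and 0% = no signal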). Conditions: H69AR lung tumor cells viability, ATP luminescence, 72 h; at 10 µM; stronger effect = lower value.
A short description of test [6]: MRP1 drug-resistance reversers in H69AR cells – cell-based, doxorubicin co-treatment, pilot screen (AID 601;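 active = viability loss from added drug above about 55%, and viability with drug at most 40%, in both replicates, limit read from the data, passing the limit was not always enough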). The conditions noted are these: CellTiter-Glo, 72 h, at 10 µM; for differential viability (reversal): stronger effect = higher value.
The nature of test [7]: yeast transport mutant growth inhibition pilot in 384-well plates, post-Golgi transport modulator project (AID 636; in the data active = inhibition above about 31%). Conditions: absorbance 615 nm, about 18 h, stronger effect = higher value.
A short description of test [8]: growth suppression of yeast trafficking mutant, preliminary HTS, modulators of trafficking downstream of Golgi apparatus project, 1536-format plate, OD 615 nm (AID 637; in the data active = inhibition above about 30%). Conditions: yeast transport mutant growth, absorbance 615 nm, 18 h; stronger effect = higher value.
[9] abbreviates: H69AR cells + 2 uM doxorubicin, measured here: viability with 2 uM doxorubicin, stronger effect = lower value.
Where [10] appears, read: H69AR cells, compound alone cytotoxicity.

A word on the viability: it is a read-out of living cells in per cent, often relative to untreated cells. By inhibition is commonly meant the relative decrease from the control value, in per cent.

SMILES strings stand for the structures. Values joined by “and” are separate entries in the source; they are usually repeats but may differ in a detail not shown here. Equal entries are not always repeated. Active and inactive are the calls of the source.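 The calls were made as follows, unless noted: active = viability at or below 30% in both replicate assays; inconclusive = viability at or below 30% in just one of the two assays; inactive = the rest.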

Receptor tyrosine-protein kinase erbB-2 (Homo sapiens), sequence (P04626 whole entry, looked up): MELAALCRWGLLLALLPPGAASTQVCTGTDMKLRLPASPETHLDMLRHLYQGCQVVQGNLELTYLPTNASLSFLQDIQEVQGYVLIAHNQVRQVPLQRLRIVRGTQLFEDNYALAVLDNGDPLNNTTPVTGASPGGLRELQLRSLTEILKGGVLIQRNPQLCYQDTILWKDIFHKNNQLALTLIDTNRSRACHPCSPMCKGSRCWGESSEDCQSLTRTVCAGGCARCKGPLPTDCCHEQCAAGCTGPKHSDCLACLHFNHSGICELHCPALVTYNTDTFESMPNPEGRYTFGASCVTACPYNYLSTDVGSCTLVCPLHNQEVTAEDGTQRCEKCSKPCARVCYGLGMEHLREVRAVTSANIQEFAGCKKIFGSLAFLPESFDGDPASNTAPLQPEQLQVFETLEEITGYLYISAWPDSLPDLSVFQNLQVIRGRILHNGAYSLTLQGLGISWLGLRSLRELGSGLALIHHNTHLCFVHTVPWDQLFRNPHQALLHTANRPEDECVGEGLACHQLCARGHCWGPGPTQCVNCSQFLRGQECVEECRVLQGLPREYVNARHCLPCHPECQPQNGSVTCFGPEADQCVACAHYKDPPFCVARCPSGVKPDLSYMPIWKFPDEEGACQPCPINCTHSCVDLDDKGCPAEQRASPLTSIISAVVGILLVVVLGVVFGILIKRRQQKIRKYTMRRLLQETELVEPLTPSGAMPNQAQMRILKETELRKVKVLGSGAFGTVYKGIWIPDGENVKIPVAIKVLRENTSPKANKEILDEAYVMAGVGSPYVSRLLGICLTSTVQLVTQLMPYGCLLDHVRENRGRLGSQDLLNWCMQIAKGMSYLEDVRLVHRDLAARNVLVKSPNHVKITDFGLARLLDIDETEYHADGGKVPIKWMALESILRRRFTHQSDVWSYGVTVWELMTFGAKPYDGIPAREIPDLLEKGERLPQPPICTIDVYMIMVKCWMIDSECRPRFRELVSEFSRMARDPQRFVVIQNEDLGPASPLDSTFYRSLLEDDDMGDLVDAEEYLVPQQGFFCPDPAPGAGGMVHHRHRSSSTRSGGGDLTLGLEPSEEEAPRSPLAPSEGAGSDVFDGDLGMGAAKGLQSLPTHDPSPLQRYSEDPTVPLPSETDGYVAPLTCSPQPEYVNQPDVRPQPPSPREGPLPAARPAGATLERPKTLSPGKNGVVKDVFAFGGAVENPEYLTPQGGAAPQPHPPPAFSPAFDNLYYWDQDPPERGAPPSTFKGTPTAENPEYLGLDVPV

With `CNC(=O)c1nnn(Cc2ccccc2)c1NC(C)=O`, the viability was 97.5% in test [1]; 97.5% (inactive) in test [3]; 104% (inactive) in test [4]; 88.9% (inactive) in test [5]; 96.1% in test [6] (setting [9]); 88.9% in test [6] (setting [10]). Further, the Her2 level in test [2] is 105% (inactive). Besides, the differential viability (reversal) in test [6] (H69AR cells + 2 uM doxorubicin) was -7.25% (inactive). In addition, the inhibition in test [7] was 1.35% (inactive); in test [8], 12.5% (inactive).

Consider `Cc1cc(C)n(-c2nc(C)nc3sc4c(c23)CCC(C)C4)n1` (stereo not given), for which the viability in test [1] was 92.5%; in test [3], 92.5% (inactive); in test [4], 80.8% (inactive); in test [5] it was 96.4% (inactive); in test [6] (setting [9]) it was 96.8%; in test [6] (setting [10]), 96.4%. In addition, the Her2 level in test [2] was 108% (inactive). For the same molecule, in test [6] (H69AR cells + 2 uM doxorubicin), the differential viability (reversal) is -0.45% (inactive). Moreover, the inhibition in test [7] is -1.04% (inactive); in test [8] it was -13.8% (inactive).

In the case of `COc1ccccc1N=Cc1nc(-c2ccccc2)oc1OC(C)=O`, the viability is 99% in test [1]; 99% (inactive) in test [3]; 79.2% (inactive) in test [4]; 63.1% (inactive) in test [5]; 76.8% in test [6] (setting [9]); 63.1% in test [6] (setting [10]). Besides, the Her2 level in test [2] was 82.5% (inactive). For the same molecule, the differential viability (reversal) in test [6] (H69AR cells + 2 uM doxorubicin) is -13.8% (inactive). The inhibition in test [7] was -4.61% (inactive); in test [8], -2.38% (inactive).

In the case of `COc1cc(NC(=O)C2CC(c3cccc(OC)c3OC)=NO2)cc(OC)c1OC` (stereo not given), the viability was 83% in test [1]; 83% (inactive) in test [3]; 54.9% (inactive) in test [4]; 27.3% (active) in test [5]; 69.1% in test [6] (setting [9]); 27.3% in test [6] (setting [10]). In addition, in test [2], the Her2 level is 99% (inactive). The differential viability (reversal) in test [6] (H69AR cells + 2 uM doxorubicin) was -41.8% (inactive). The inhibition in test [7] was 6.84% (inactive); in test [8] it was -4.18% (inactive).

As to `c1ccc(-c2cn3c4c(sc3n2)CCCC4)cc1`, the viability is 89% in test [1]; 89% (inactive) in test [3]; 46% (inactive) in test [4]; 39.9% (active) in test [5]; 65.2% in test [6] (setting [9]); 39.9% in test [6] (setting [10]). The Her2 level in test [2] was 76% (inactive). In test [6] (H69AR cells + 2 uM doxorubicin), the differential viability (reversal) is -25.4% (inactive). In addition, the inhibition in test [7] is -2.37% (inactive); in test [8] it was 1.27% (inactive).

For the molecule `CCN(CC)CC(C)CNC(=O)CC(C(=O)N1CCc2ccccc21)n1ccnc1` (stereo not given), the viability in test [1] was 88.5%; in test [3], 88.5% (inactive); in test [4], 104% (inactive); in test [5], 95.9% (inactive); in test [6] (setting [9]) it was 104%; in test [6] (setting [10]), 95.9%. Further, in test [2], the Her2 level is 106% (inactive). Moreover, the differential viability (reversal) in test [6] (H69AR cells + 2 uM doxorubicin) is -7.88% (inactive). In addition, the figures for the inhibition in test [7] and in test [8] were 0.52% (inactive) and -9.34% (inactive), respectively.

Consider `O=C(CCC(=O)OCCCC(F)(F)C(F)(F)F)NC1CCCCC1`, for which the viability was 123% in test [1]; 123% (inactive) in test [3]; 112% (inactive) in test [4]; 95.3% (inactive) in test [5]; 91.9% in test [6] (setting [9]); 95.3% in test [6] (setting [10]). Besides, in test [2], the Her2 level was 112% (inactive). Besides, the differential viability (reversal) in test [6] (H69AR cells + 2 uM doxorubicin) was 3.4% (inactive). The inhibition in test [7] is -5.47% (inactive); in test [8], -3.23% (inactive).

For `O=C(CSc1nnc(Cc2ccccc2)n1C1CCCCC1)N1CCOCC1`, the viability is 92.5% in test [1]; 92.5% (inactive) in test [3]; 97.9% (inactive) in test [4]; 95.6% (inactive) in test [5]; 89.2% in test [6] (setting [9]); 95.6% in test [6] (setting [10]). Moreover, the Her2 level in test [2] is 110% (inactive). In addition, the differential viability (reversal) in test [6] (H69AR cells + 2 uM doxorubicin) is 6.44% (inactive). Further, the inhibition was -3.03% (inactive) in test [7] and -3.97% (inactive) in test [8].

Consider `N#CCCNCC1(c2ccccc2)CCCC1`, for which the viability in test [1] is 96%; in test [3] it was 96% (inactive); in test [4], 106% (inactive); in test [5] it was 102% (inactive); in test [6] (setting [9]), 89.4%; in test [6] (setting [10]), 102%. Further, in test [2], the Her2 level was 94% (inactive). The differential viability (reversal) in test [6] (H69AR cells + 2 uM doxorubicin) is 12.9% (inactive). For the same molecule, the inhibition in test [7] was 2.97% (inactive); in test [8], -4.13% (inactive).

As for `Cc1cccc(-c2cc3nc4c(c(N5CCOCC5)n3n2)CCCC4)c1`, the viability in test [1] is 93%; in test [3], 93% (inactive); in test [4], 71.7% (inactive); in test [5], 76% (inactive); in test [6] (setting [9]) it was 78.4%; in test [6] (setting [10]) it was 76%. Besides, the Her2 level in test [2] was 70% (inactive). Further, in test [6] (H69AR cells + 2 uM doxorubicin), the differential viability (reversal) is -2.37% (inactive). In addition, the results for the inhibition in test [7] and in test [8] were -6.76% (inactive) and 2.95% (inactive), respectively.

On to `c1ccc(-c2nnc(-c3ccco3)n2-c2ccccc2)cc1`, for which the viability in test [1] is 81.5%; in test [3] it was 81.5% (inactive); in test [4] it was 87% (inactive); in test [5] it was 88.1% (inactive); in test [6] (setting [9]), 98.6%; in test [6] (setting [10]), 88.1%. Further, the Her2 level in test [2] was 78% (inactive). In addition, the differential viability (reversal) in test [6] (H69AR cells + 2 uM doxorubicin) is -10.6% (inactive). The inhibition in test [7] was -6.08% (inactive); in test [8], 3.61% (inactive).

As for `O=C(NCCC1=CCCCC1)C1CC(=O)N(C2CCCCCC2)C1` (stereo not given), the viability in test [1] is 98%; in test [3], 98% (inactive); in test [4], 104% (inactive); in test [5] it was 99.5% (inactive); in test [6] (setting [9]), 88.5%; in test [6] (setting [10]), 99.5%. The Her2 level in test [2] was 110% (inactive). Moreover, the differential viability (reversal) in test [6] (H69AR cells + 2 uM doxorubicin) was 11% (inactive). Besides, the inhibition in test [7] was -1.15% (inactive); in test [8], -0.67% (inactive).

On to `Cc1cc(C)n(-c2nc3ccccc3c(=O)n2OCCOc2ccccc2)n1`, for which the viability is 78% in test [1]; 78% (inactive) in test [3]; 97.2% (inactive) in test [4]; 89.6% (inactive) in test [5]; 79.3% in test [6] (setting [9]); 89.6% in test [6] (setting [10]). For the same molecule, in test [2], the Her2 level was 93% (inactive). Besides, the differential viability (reversal) in test [6] (H69AR cells + 2 uM doxorubicin) was 10.3% (inactive). Also, the inhibition in test [7] was -0.13% (inactive); in test [8], -6.07% (inactive).

For the molecule `Nc1ccc(C(=O)O)c(O)c1`, the viability is 100% in test [1]; 100% (inactive) and 130% (inactive) in test [3]; 105% (inactive) and 87.5% (inactive) in test [4]; 78.2% (inactive) and 90.7% (inactive) in test [5]; 107% and 84.1% in test [6] (setting [9]); 78.2% and 90.7% in test [6] (setting [10]). Besides, the Her2 level in test [2] is 113% (inactive). Besides, in test [6] (H69AR cells + 2 uM doxorubicin), the differential viability (reversal) was -28.9% (inactive) and 6.59% (inactive). Moreover, the inhibition in test [7] was -1.82% (inactive); in test [8], 15.8% (inactive).

As for `CCOC(=O)C1CCN(c2c(N(C)Cc3ccco3)c(=O)c2=O)CC1`, the viability is 78% in test [1]; 78% (inactive) in test [3]; 93% (inactive) in test [4]; 104% (inactive) in test [5]; 88.9% in test [6] (setting [9]); 104% in test [6] (setting [10]). The Her2 level in test [2] is 105% (inactive). In addition, in test [6] (H69AR cells + 2 uM doxorubicin), the differential viability (reversal) is 15% (inactive). The values for the inhibition in test [7] and in test [8] were 0.13% (inactive) and -5.5% (inactive), respectively.

For `O=C(CSc1nc(-c2ccccc2)cs1)NCc1ccco1`, the viability was 100% in test [1]; 100% (inactive) in test [3]; 103% (inactive) in test [4]; 94.8% (inactive) in test [5]; 93% in test [6] (setting [9]); 94.8% in test [6] (setting [10]). The Her2 level in test [2] is 102% (inactive). Further, the differential viability (reversal) in test [6] (H69AR cells + 2 uM doxorubicin) is 1.79% (inactive). Also, the inhibition was -6.08% (inactive) in test [7] and -9.18% (inactive) in test [8].

Source of the values: PubChem BioAssay.
